# ChEMBL document CHEMBL4715918, “Syntheses and evaluation of acridone-naphthalimide derivatives for regulating oncogene PDGFR-β expression” (Bioorg Med Chem, 2021)
# Legend:
# [1] = Toxicity in nude BALB/c mouse xenografted with human MCF7 cells assessed as kidney weight at 2.5 to 10 mg/kg, ip administered for 34 days; type: organism-based; conditions: in vivo, 816 h, dose 2.5-10 mg/kg, time 34 day
# In short: (§1)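 Nude BALB/c females bearing subcutaneous MCF-7 xenografts were dosed ip once daily for 34 days at 2.5, 5.0 or 10 mg/kg, with saline vehicle (100 µL) as control. Body weight was recorded every 2 days. After euthanasia by cervical dislocation, heart, liver, spleen and kidney were removed and weighed.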
# [2] = Binding affinity to 5'-FAM-GCGTCCACCCTCCCTGCCCCGCCGCCCCCCCTTCTCCCAGC-TAMRA-3' i-motif DNA (unknown origin) assessed as unfolding i-motif structure by measuring reduction in I585/I518 ratio by FRET assay; conditions: dose 2-10 equiv
# In short: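 FRET probe: i-motif oligonucleotide dual-labelled with FAM donor and TAMRA acceptor, 10 µM in 30 mM BPES buffer with 1 mM EDTA, KCl, thermally annealed. Compound was added in equal volume at increasing concentrations. Emission was scanned 500–700 nm and corrected for the compound's own signal. Read-out was the I585/I518 ratio, with the titration run at pH 6.2.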
# MCF7 [3] = experiment: Binding affinity to wild type PDGFRbeta promoter (unknown origin) in human MCF7 cells assessed as down regulation of PDGFRbeta mRNA expression at 1.25 to 20 uM after 12 hrs by RT-PCR analysis; type: cell-based; conditions: dose 1.25-20 µM
# MCF7 [4] = experiment: Binding affinity to wild type PDGFRbeta promoter (unknown origin) in human MCF7 cells assessed as down regulation of PDGFRbeta expression at 1.25 to 20 uM after 12 hrs; conditions: dose 1.25-20 µM
# MCF7 [5] = experiment: Cytotoxicity against human MCF7 cells assessed as reduction in cell viability after 48 hrs by xcCELLigence RTCA analysis; type: functional, cell-based; conditions: MCF7, 48 h
# In short: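 xCELLigence RTCA: MCF-7 cells were cultured on E-plates about 16 h, then treated with 0.625, 1.25, 2.5 μM compound or DMSO. Impedance was monitored for 90 h.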
# [6] = Toxicity in nude BALB/c mouse xenografted with human MCF7 cells assessed as spleen weight at 2.5 to 10 mg/kg, ip administered for 34 days; type: organism-based; conditions: in vivo, 816 h, dose 2.5-10 mg/kg, time 34 day; in short: as §1
# MCF7 [7] = experiment: Induction of cell cycle arrest in human MCF7 cells assessed as accumulation at G0/G1 phase at 0.625 to 10 uM after 48 hrs by propidium iodide staining based flow cytometric analysis (reference value: 75.7%); type: functional; conditions: dose 0.625-10 µM
# In short: (§2)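 MCF-7 cells, 2 × 10^5/well, were pre-grown 12 h, then treated with 10, 5, 2.5, 1.25, 0.625 μM compound or DMSO. Cells were fixed in 75% ethanol at −20 °C overnight. Staining was 50 μg/mL PI with RNase A, 30 min at room temperature in the dark. Flow cytometry collected 10,000 events; phase distribution was determined.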
# [8] = Toxicity in nude BALB/c mouse xenografted with human MCF7 cells assessed as heart weight at 2.5 to 10 mg/kg, ip administered for 34 days; type: organism-based; conditions: in vivo, 816 h, dose 2.5-10 mg/kg, time 34 day; in short: as §1
# MCF7 [9] = experiment: Cytotoxicity against human MCF7 cells assessed as reduction in cell viability after 48 hrs by MTT assay; type: functional, cell-based; conditions: MCF7, 48 h
# In short: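 MTT assay: cells seeded at 5.0 × 10³/well, grown 12 h, then exposed to graded compound concentrations for 48 h at 37 °C/5% CO2. 2.5 mg/mL MTT was added for 4 h, formazan dissolved in DMSO, and absorbance read at 570 nm. Each dose in triplicate; IC50 from percent survival versus negative control.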
# MCF7 [10] = experiment: Induction apoptosis in human MCF7 cells assessed as late apoptotic cells at 2.5 uM incubated for 24 hrs by Annexin-FTTC/PI staining based flow cytometric analysis (reference value: 0%); type: functional
# [11] = Binding affinity to 5'-biotin-d [GCGTCCACCCTCCCTGCCCCGCCGCCCCCCCITCTCCCAGC]-3' i-motif DNA (unknown origin) by surface plasmon resonance assay
# In short: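 SPR: biotinylated oligomers were captured on a neutravidin chip at ~1000 RU, with a blank reference cell. Running buffer was 20 mM MES pH 5.5, 100 mM KCl, 0.05% Tween-20 for the i-motif, or 50 mM Tris-HCl pH 7.4, 100 mM KCl for the G-quadruplex. Ligand was injected at 0–10 μM (six concentrations), with 200 s association and 300 s dissociation at 25 °C.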
# [12] = Toxicity in nude BALB/c mouse xenografted with human MCF7 cells assessed as liver weight at 2.5 to 10 mg/kg, ip administered for 34 days; type: organism-based; conditions: in vivo, 816 h, dose 2.5-10 mg/kg, time 34 day; in short: as §1
# MCF7 [13] = experiment: Induction apoptosis in human MCF7 cells assessed as late apoptotic cells at 5 uM incubated for 24 hrs by Annexin-FTTC/PI staining based flow cytometric analysis (reference value: 0%); type: functional
# MCF7 [14] = experiment: Induction of cell cycle arrest in human MCF7 cells assessed as accumulation at G2/M phase at 0.625 to 10 uM after 48 hrs by propidium iodide staining based flow cytometric analysis (reference value: 15.8%); type: functional; conditions: dose 0.625-10 µM; in short: as §2
# Quadruplex DNA = experiment: Binding affinity to 5'-FAM-GGGAGAAGGGGGGGCGGCGGGGCAGGGAGGGTGGAC-TAMRA-3' G4-quadruplex DNA (unknown origin) assessed as stabilization G4-quadruplex structure by measuring increase in I585/I518 ratio by FRET assay; type: nucleic-acid assay; conditions: dose 2-10 equiv
# In short: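 FRET probe dual-labelled FAM/TAMRA, annealed, 10 µM in 10 mM Tris-HCl pH 7.4 with 10 mM KCl; compound added in equal volume. Emission 500–700 nm recorded, corrected for compound signal in the same buffer; I585/I518 ratio compared.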
# MCF7 [15] = experiment: Antitumour activity against human MCF7 cells xenografted in nude BALB/c mouse assessed as tumour growth inhibition at 2.5 mg/kg, ip administered for 34 days relative to control; type: functional; conditions: 816 h, time 34 day, read-out: TGI
# MCF7 [16] = experiment: Induction apoptosis in human MCF7 cells assessed as late apoptotic cells at 1.25 uM incubated for 24 hrs by Annexin-FTTC/PI staining based flow cytometric analysis (reference value: 0%); type: functional
# MCF7 [17] = experiment: Antiinvasive activity in human MCF7 cells assessed as reduction in cell migration by microscopic method; type: functional, cell-based; conditions: dose […], time 24-48 hrs
# In short: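 Scratch assay: MCF-7 seeded 300,000 cells/well, grown 24 h at 37 °C/5% CO2, then a cross-shaped scrape was made through the monolayer with a pipet tip. Cells were exposed to 5, 2.5, 1.25, 0.625, 0.3125 μM compound or DMSO control. Wounded areas were photographed by microscopy at 0, 24 and 48 h.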
# [18] = Binding affinity to 5'-FAM-GCGTCCACCCTCCCTGCCCCGCCGCCCCCCCTTCTCCCAGC-TAMRA-3' i-motif DNA (unknown origin) at pH 5.5 assessed as unfolding i-motif structure
# MCF7 [19] = experiment: Induction of cell cycle arrest in human MCF7 cells assessed as accumulation at G2/M phase after 48 hrs by propidium iodide staining based flow cytometric analysis; type: functional; conditions: dose 0.625-10 µM; in short: as §2
# MCF7 [20] = experiment: Induction apoptosis in human MCF7 cells assessed as necrotic cells at 1.25 uM incubated for 24 hrs by Annexin-FTTC/PI staining based flow cytometric analysis (reference value: 0.11%); type: functional
smiles,measurement,setting,value
Cc1ccc2c(c1)c(=O)c1cc(C(=O)NCCCN(C)CCCN3C(=O)c4cccc5c(N6CCN(C)CC6)ccc(c45)C3=O)ccc1n2-c1ccc(C(=O)NCCCN(C)CCCN2C(=O)c3cccc4c(N5CCN(C)CC5)ccc(c34)C2=O)cc1,Activity,[1],Non-Toxic
same,Activity,[2],Dose-dependent effect
same,Activity,MCF7 [3],Dose-dependent effect
same,Activity,MCF7 [4],Dose-dependent effect
same,IC50,MCF7 [5],2.74 µM
same,Activity,[6],Non-Toxic
same,Activity,MCF7 [7],48.1%
same,Activity,[8],Non-Toxic
same,IC50,MCF7 [9],4.69 µM
same,Activity,MCF7 [10],1.96%
same,Kd,[11],3.12 µM
same,Activity,[12],Non-Toxic
same,Activity,MCF7 [13],51.1%
same,Activity,MCF7 [14],31.5%
same,Activity,Quadruplex DNA,Dose-dependent effect
same,inhibition in vivo at 2.5 mg/kg,MCF7 [15],34.9%
same,Activity,MCF7 [16],0.8%
same,Activity,MCF7 [17],Dose-dependent effect
same,Activity,[18],Dose-dependent effect
same,Activity,MCF7 [19],Dose-dependent effect
same,Activity,MCF7 [20],0.43%
